Active and inactive are the calls of the source. The calls are words filed in the database; no cut-off is given here.
What was measured:
[1] = organism: Rattus norvegicus; assay: Compound was evaluated for its antiulcer activity in rat; type: functional
Outline: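 Male Sprague-Dawley rats, 180–250 g, 8/group, fasted 24 h with water. Compound by gavage right after indomethacin 15 mg/kg ip. Stomachs examined 5 h later under a 10× microscope; lesion number and severity scored on an arbitrary scale. ED50 is the dose reducing lesions by 50%.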

[2] = organism: Mus musculus; assay: In vitro antithrombotic activity in mouse; type: functional; conditions: in the assay text read “In vivo” for “In vitro”
Outline: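 Male Swiss mice, 20–30 g, 10/group. Oral dose in 1% hydroxymethylcellulose, equimolar to ASA 20 mg/kg. At 1 h, iv tail injection of collagen (200 μg/mL) plus adrenaline (200 μM), 10 mL/kg, after warming at 27 °C. Death or hind-limb paralysis over 15 min counted; % protection = (Nc−Nt)/Nc×100.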

[3] = (§1) Area under curve was determined for 0-6 hr duration using dihydralazine as reference drug for the peak blood pressure; type: ADME; design: concentration or dose not given beside the values
Outline: (§2)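 SH rats, fasted, given a single oral dose of 12.5 mg/kg in 1% methylcellulose by gavage. Tail-cuff systolic pressure read hourly; area under the curve taken over 0–6 h. Dihydralazine was the reference; relative activity is AUC(dihydralazine)/AUC(compound), and a smaller AUC means higher activity.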

[4] = organism: Cavia porcellus; assay: Compound was tested in vitro for antiaggregation induced by thrombin at 0.625 IU/mL in guinea pig PRP after 4 min; type: functional
Outline: (§3)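 Born method. Citrated (3.8%, 1:10) aortic blood from fasted male guinea pigs under pentobarbital, centrifuged to give platelet-rich plasma. Incubated 10 min at room temperature with compound at 66 μM. Aggregation triggered by ADP, equine tendon collagen or thrombin. Result is % inhibition vs controls, mean of five experiments; thrombin values read at 2 or 4 min.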

[5] = tested on: Rattus norvegicus; assay: Compound was evaluated for its antiinflammatory activity in rat by Carrageenan paw edema test; type: functional
Outline: (§4)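 Male Sprague-Dawley rats, 130–150 g, fasted 18 h, 8/group. Compound in 1% carboxymethylcellulose by gavage; 1 h later 0.1 mL 1% carrageenin injected into the right hind paw. Paw volume measured by plethysmometer at 0, 1 and 3 h. Inhibition at 3 h vs vehicle controls; ED50 is the dose giving 50% inhibition.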

[6] = Compound was tested for its lethality in vivo in mouse; type: ADME, organism-based
[7] = (§5) Relative activity with respect to the dihydralazine was determined; type: functional; outline: as §2
[8] = organism: Cavia porcellus; assay: Compound was tested in vitro for antiaggregation induced by 0.5 uM ADP in guinea pig PRP; type: functional; outline: as §3
[9] = organism: Rattus norvegicus; assay: Dose that lowers blood pressure by 25 mm Hg was determined in spontaneous hypertensive rats (SHR); type: functional
Outline: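 Conscious SH rats, 150–200 g, fasted 12 h, warmed at 33 °C for 30 min before tail-cuff plethysmography of systolic pressure. Suspension in 1% methylcellulose by gavage at 1.56, 3.125, 6.25, 12.5 and 25 mg/kg, 6 rats/dose, read hourly for 6 h. ED25 is the dose lowering pressure by 25 mmHg at peak, taken from log dose-response curves.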

[10] = organism: Cavia porcellus; assay: Compound was tested in vitro for antiaggregation induced by thrombin at 0.625 IU/mL in guinea pig PRP after 2 min; type: functional; outline: as §3
[11] = organism: Cavia porcellus; assay: Compound was tested in vitro for antiaggregation induced by collagen (0.8 ug/mL) in guinea pig PRP; type: functional; outline: as §3
[12] = organism: Cavia porcellus; assay: In vitro inhibition of platelet aggregation induced by 0.5 uM ADP (irreversible activity) was determined in guinea pig PRP; type: functional; outline: as §3
[13] = organism: Rattus norvegicus; assay: as §5; type: functional; outline: as §2
[14] = (§6) relative activity with respect to the dihydralazine was determined; type: functional; outline: as §2
[15] = organism: Rattus norvegicus; assay: as §1; type: functional, organism-based; outline: as §2
[16] = organism: Rattus norvegicus; assay: Compound was tested for antihypertensive activity in normotensive rats and the dose that lowered by 25 mmHg of the blood pressure was determined; type: functional
Outline: (§7)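 Unanesthetized male Sprague-Dawley rats, 150–200 g, fasted 12 h, warmed at 33 °C for 30 min. Oral dosing at 6.25, 12.5 and 25 mg/kg; dihydralazine 0.78–6.25 mg/kg po. Tail-cuff systolic pressure read hourly for 6 h, 6 rats/dose. ED25 is the dose lowering pressure by 25 mmHg at peak, taken from log dose-response curves.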

[17] = tested on: Rattus norvegicus; assay: Compound was evaluated for its antiinflammatory activity in rat by Carrageenan paw edema test; Inactive; type: functional, organism-based; outline: as §4
[18] = organism: Rattus norvegicus; assay: Antihypertensive activity in normotensive rats; type: functional; outline: as §7
[19] = organism: Cavia porcellus; assay: Compound was tested in vitro for its antiaggregation induced by thrombin at 0.625 IU/mL in guinea pig PRP after 4 min; type: functional; outline: as §3
[20] = organism: Rattus norvegicus; assay: as §6; type: functional; outline: as §2

CC(Cl)C(=O)Nc1ccc2c(c1)CC1CC(=O)NN=C21 (stereo not drawn)
ED50 [1]: 0.3 mg/kg
Activity [2]: 62
AUC units [3]: 27140
Activity [4]: 83
ED50 [5]: 155 mg/kg
LD50 [6]: 1000 mg/kg
Activity [7]: 0.66
Activity [8]: 48
ED25 [9]: 10 mg/kg
Activity [10]: 84
Activity [11]: 60
Activity [12]: 40

Nc1ccc2c(c1)CC1CC(=O)NN=C21 (stereo not drawn)
ED50 [1]: 100 mg/kg
Activity [2]: 87
Activity [13]: 0.74
AUC units [3]: 24350
Activity [4]: 34
ED50 [5]: 40.8 mg/kg
LD50 [6]: 308 mg/kg
Activity [8]: 31
ED25 [9]: 2.6 mg/kg
Activity [10]: 44
Activity [11]: 58
Activity [12]: 66

N/N=c1\[nH][nH]/c(=N\N)c2ccccc12 [DIHYDRALAZINE]
Activity [14]: 1
ED25 [9]: 0.72 mg/kg
AUC units [15]: 17900
ED25 [16]: 3.12 mg/kg

CN1N=C2c3ccc(N)cc3CC2CC1=O (stereo not drawn)
Activity [2]: 58
Activity [13]: 0.49
AUC units [3]: 36740
Activity [4]: 37
LD50 [6]: 750 mg/kg
Activity [8]: 7
ED50 [17]: inactive
ED25 [9]: 15.5 mg/kg
Activity [10]: 36
Activity [11]: 26
Activity [12]: 33

CC(=O)Nc1ccc2c(c1)CC1CC(=O)NN=C21 (stereo not drawn)
ED50 [1]: 0.3 mg/kg
Activity [2]: 100
Activity [13]: 1.02
AUC units [3]: 17560
Activity [4]: 100
ED50 [5]: 160 mg/kg
LD50 [6]: 1000 mg/kg
Activity [8]: 45
ED25 [9]: 2.6 mg/kg
Activity [10]: 95
Activity [11]: 73
Activity [12]: 81
ED25 [18]: 25 mg/kg

CC(=O)Nc1ccc2c(c1)CC1CC(=O)N(C)N=C21 (stereo not drawn)
Activity [2]: 50
Activity [19]: 37
AUC units [3]: 31960
LD50 [6]: 1000 mg/kg
Activity [8]: 4
ED50 [17]: inactive
ED25 [9]: 15 mg/kg
Activity [10]: 5
Activity [11]: 40
Activity [12]: 23
Activity [20]: 0.6
